Measurements taken from ChEMBL document CHEMBL3227955, “Studies on the mechanism of antiviral action of 1-(beta-D-ribofuranosyl)-1,2,4-triazole-3-carboxamide (ribavirin)” (J Med Chem, 1979).
The source made the active and inactive calls. The rule behind the calls is not given here.

Organism: Rattus norvegicus
Assay: Activity at rat liver nucleoside kinase assessed as phosphorylation using [gamma-32P]-ATP after 10 to 20 mins
Method in brief: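 Rat liver nucleoside kinase was the 55–90% (NH4)2SO4 fraction of the 144000g supernatant, dialyzed. The medium was 50 mM Tris-HCl pH 8.0, 5 μM MgCl2 (so in the source), 25 mM KCl, 1 mM [γ-32P]ATP, and pyruvate kinase with 2 mM phosphoenolpyruvate. Incubation was 10 or 20 min at 37 °C, stopped by 1 min at 100 °C. Liberated Pi was precipitated with added 0.1 mM K2HPO4.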
With O=C(O)c1ncn([C@@H]2O[C@H](CO)[C@@H](O)[C@H]2O)n1 the Activity was “inactive”.
For CO[C@@H]1[C@H](O)[C@@H](CO)O[C@H]1n1cnc(C(N)=O)n1, the Activity was “inactive”.
In the case of CO[C@H]1[C@@H](O)[C@H](n2cnc(C(N)=O)n2)O[C@@H]1CO, the Activity is reported as “inactive”.
With NC(=O)c1ncn([C@@H]2O[C@H](CO)[C@@H](O)[C@H]2O)n1 the Activity was “Active”.
In the case of Nc1ncnc2c1ncn2[C@@H]1O[C@H](CO)[C@@H](O)[C@H]1O, the Activity is reported as “Active”.
With OC[C@H]1O[C@@H](n2cncn2)[C@H](O)[C@@H]1O the Activity was “inactive”.

Target: not listed separately
Assay: Inhibition of rat spleen IMP dehydrogenase using NAD and IMP up to 1 hr
Assay type: tissue-based
Method in brief: (§1)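 Rat spleen IMP dehydrogenase was the 30–40% (NH4)2SO4 fraction, dialyzed, at 0.66 mg protein/mL. Buffer was 0.1 M phosphate pH 7.7 with 1 mM EDTA, 0.5 mM 2-mercaptoethanol and 0.2 mM each NAD and IMP, started with IMP. A340 change against a no-IMP blank was followed at 37 °C for up to 1 h. Activity was expressed relative to the no-inhibitor rate.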
For NC(=O)c1ncn([C@@H]2O[C@H](COP(=O)(O)O)[C@@H](O)[C@H]2O)n1 [RIBAVIRIN MONOPHOSPHATE], the IC50 was 2 µM.
O=C(O)c1ncn([C@@H]2O[C@H](COP(=O)(O)O)[C@@H](O)[C@H]2O)n1 gave an IC50 of 70 µM.

Organism: Rattus norvegicus
Assay: Inhibition of rat spleen IMP dehydrogenase using NAD and IMP at 200 uM up to 1 hr
Assay type: tissue-based
Method in brief: as §1
With CO[C@@H]1[C@H](O)[C@@H](COP(=O)(O)O)O[C@H]1n1cnc(C(N)=O)n1 the inhibition was “inactive”.
With CO[C@H]1[C@@H](O)[C@H](n2cnc(C(N)=O)n2)O[C@@H]1COP(=O)(O)O the inhibition was “inactive”.
For O=P(O)(O)OC[C@H]1O[C@@H](n2cncn2)[C@H](O)[C@@H]1O, the inhibition was “inactive”.
